Measurements: publication PMC3195516 (Synthesis, 2010)
Like-named read-outs stand apart in the source and are kept apart here.

How the values were obtained:
[1] = system: L1210 cells; assay: L1210 cell growth inhibition; format: cell-based, Murine
In short: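 L1210 cells were kept in logarithmic-phase suspension in RPMI-1640 with 10% fetal bovine serum, 2% HEPES-MOPS buffer, 1 mM L-glutamine and 1 mM aminoguanidine at 37 °C under 5% CO₂. Cultures at 0.5–1.0 × 10⁵ cells/mL were treated, reseeded and incubated, then counted. IC50 is the concentration that reduces growth to 50% of control after the set exposure.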

[2] = system: L1210 cells; conditions: cultured L1210 cells; cited from earlier work
[3] = Mus musculus, L1210, 48 h, read-out: IC50 (µM) 48 h
[4] = Mus musculus, L1210, 96 h, read-out: IC50 (µM) 96 h
[5] = read-out: IC50 (µM) 48 h, L1210 cells, 48 h exposure
[6] = read-out: IC50 (µM) 96 h, L1210 cells, 96 h exposure

Structure (SMILES): C[C@]1(C(=O)O)CSC(c2ccc(O)cc2O)=N1 [(S)-4′-(HO)-DADFT (6), (S)-2-(2,4-dihydroxyphenyl)-4,5-dihydro-4-methyl-4-thiazolecarboxylic acid]
- IC50 [1, 3]: 19 µM
- IC50 [1, 4]: 20 µM

Structure (SMILES): CCNCCCNCCCNCCCNCC [DENSPM (1), reference compound]
- IC50 [1, 5]: 20 µM
- IC50 [1, 6]: 2 µM

Structure (SMILES): Cc1c(O)c(=O)ccn1C [L1 (2), 1,2-dimethyl-3-hydroxypyridin-4-one, reference compound]
- IC50 [1, 3]: 46 µM
- IC50 [1, 4]: 55 µM
- intracellular concentration of compound [2]: ~ 1 µM

Structure (SMILES): Cc1c(O)c(=O)ccn1CCCNCCCCNCCCN [L1-SPM-conjugate (3), 1-(12-amino-4,9-diazadodecyl)-2-methyl-3-hydroxy-4(1H)-pyridinone]
- IC50 [1, 3]: 0.2 µM
- IC50 [1, 4]: 0.2 µM
- intracellular concentration of compound [2]: 390 µM

Structure (SMILES): C[C@]1(C(=O)O)CSC(c2ccc(OCCCCNCCCNCCCN)cc2O)=N1 [NSPD-(S)-4′-(HO)-DADFT (4), (S)-4,5-dihydro-2-[2-hydroxy-4-(12-amino-5,9-diazadodecyloxy)phenyl]-4-methyl-4-thiazolecarboxylic acid]
- IC50 [1, 3]: 40 µM
- IC50 [1, 4]: 40 µM

Structure (SMILES): CCOC(=O)[C@@]1(C)CSC(c2ccc(OC(=O)c3ccc(CNCCCNCCCN)cc3)cc2O)=N1 [NSPDBn-(S)-4′-(HO)-DADFT-EE (7), ethyl (S)-4,5-dihydro-2-[2-hydroxy-4-[4-(9-amino-2,6-diazanonyl)benzoyloxy]]-4-methyl-4-thiazolecarboxylate]
- IC50 [1, 5]: 1.8 µM
- IC50 [1, 6]: 2.1 µM
